{"source": "ChEMBL document CHEMBL3351705", "about": "“Synthesis and biological evaluation of a novel class of coumarin derivatives” (Bioorg Med Chem Lett, 2014)", "key": {"Mus musculus [1]": {"system": "Mus musculus", "test": "Toxicity in mouse S180 cells allografted mouse assessed as spleen index at 1 umol/kg, ip for 7 consecutive days measured 24 hrs after last dose (reference value: 7.25 +/- 1.60)", "type": "organism-based, CCRF S-180", "conditions": "in vivo"}, "A549": {"system": "A549", "test": "Cytotoxicity against human A549 cells by MTT assay", "type": "functional, cell-based", "method_in_brief": "(§1)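 MTT cytotoxicity was measured in human A549 lung adenocarcinoma, K562 chronic myeloid leukemia, HepG2 liver carcinoma, A172 glioblastoma and Bel-7402 hepatocellular carcinoma cells, reported as IC50. Doxorubicin was the positive control.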"}, "Mus musculus [2]": {"system": "Mus musculus", "test": "Neurotoxicity in mouse S180 cells allografted mouse assessed as induction of tremors at 1 umol/kg, ip for 7 consecutive days", "type": "toxicity, organism-based, CCRF S-180", "conditions": "in vivo", "method_in_brief": "(§2)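 S180-bearing mice (n = 12 per group) got daily ip injections of 1 µmol/kg in 0.2 mL normal saline for seven consecutive days. Saline alone was the vehicle control and doxorubicin at 1 µmol/kg the positive control. Animals were watched during dosing for tremor, twitch, jumping, tetanus, supination and death. They were decapitated 24 h after the last dose.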"}, "Mus musculus [3]": {"system": "Mus musculus", "test": "Neurotoxicity in mouse S180 cells allografted mouse assessed as induction of tetanus behaviors at 1 umol/kg, ip for 7 consecutive days", "type": "toxicity, organism-based, CCRF S-180", "conditions": "in vivo", "method_in_brief": "as §2"}, "HepG2": {"system": "HepG2", "test": "Cytotoxicity against human HepG2 cells by MTT assay", "type": "functional, cell-based", "method_in_brief": "as §1"}, "Mus musculus [4]": {"system": "Mus musculus", "test": "Neurotoxicity in mouse S180 cells allografted mouse assessed as induction of jumping behaviors at 1 umol/kg, ip for 7 consecutive days", "type": "toxicity, organism-based, CCRF S-180", "conditions": "in vivo", "method_in_brief": "as §2"}, "[5]": {"test": "Cytotoxicity against human A172 cells by MTT assay", "type": "functional, cell-based", "conditions": "A 172", "method_in_brief": "as §1"}, "[6]": {"test": "Cytotoxicity against human Bel7402 cells by MTT assay", "type": "functional, cell-based", "conditions": "Bel-7402", "method_in_brief": "as §1"}, "Mus musculus [7]": {"system": "Mus musculus", "test": "Neurotoxicity in mouse S180 cells allografted mouse assessed as induction of death at 1 umol/kg, ip for 7 consecutive days", "type": "toxicity, organism-based, CCRF S-180", "conditions": "in vivo", "method_in_brief": "as §2"}, "Mus musculus [8]": {"system": "Mus musculus", "test": "Toxicity in mouse S180 cells allografted mouse assessed as heart weight at 1 umol/kg, ip for 7 consecutive days measured 24 hrs after last dose (reference value: 0.12 +/- 0.02 g)", "type": "organism-based, CCRF S-180", "conditions": "in vivo"}, "K562": {"system": "K562", "test": "Cytotoxicity against human K562 cells by MTT assay", "type": "functional, cell-based", "method_in_brief": "as §1"}, "Mus musculus [9]": {"system": "Mus musculus", "test": "Neurotoxicity in mouse S180 cells allografted mouse assessed as induction of supination at 1 umol/kg, ip for 7 consecutive days", "type": "toxicity, organism-based, CCRF S-180", "conditions": "in vivo", "method_in_brief": "as §2"}, "CCRF S-180": {"system": "CCRF S-180", "test": "Antitumor activity against mouse S180 cells allografted in mouse assessed as tumor growth inhibition at 1 umol/kg, ip for 7 consecutive days", "type": "functional", "conditions": "CCRF S-180, ip, read-out: TGI", "method_in_brief": "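S180-bearing mice received a daily ip injection of 1 µmol/kg in 0.2 mL normal saline for seven consecutive days. The vehicle group received normal saline, and doxorubicin at 1 µmol/kg in 0.9% saline was the positive control. n = 12 per group. Tumors were weighed (mean ± SD, g), and inhibition % = (C − T)/C × 100, where T and C are mean tumor weights of treated and saline groups.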"}, "Mus musculus [10]": {"system": "Mus musculus", "test": "Toxicity in mouse S180 cells allografted mouse assessed as brain weight at 1 umol/kg, ip for 7 consecutive days measured 24 hrs after last dose (reference value: 0.30 +/- 0.02 g)", "type": "organism-based, CCRF S-180", "conditions": "in vivo"}, "Mus musculus [11]": {"system": "Mus musculus", "test": "Neurotoxicity in mouse S180 cells allografted mouse assessed as induction of twitches at 1 umol/kg, ip for 7 consecutive days", "type": "toxicity, organism-based, CCRF S-180", "conditions": "in vivo", "method_in_brief": "as §2"}, "Mus musculus [12]": {"system": "Mus musculus", "test": "Toxicity in mouse S180 cells allografted mouse assessed as kidney weight at 1 umol/kg, ip for 7 consecutive days measured 24 hrs after last dose (reference value: 0.16 +/- 0.04 g)", "type": "organism-based, CCRF S-180", "conditions": "in vivo"}, "Mus musculus [13]": {"system": "Mus musculus", "test": "Toxicity in mouse S180 cells allografted mouse assessed as liver weight at 1 umol/kg, ip for 7 consecutive days measured 24 hrs after last dose (reference value: 1.84 +/- 0.32 g)", "type": "organism-based, CCRF S-180", "conditions": "in vivo"}, "Calf thymus DNA [14]": {"system": "Calf thymus DNA", "test": "Induction of DNA intercalation of calf thymus DNA assessed as reduction in DNA UV absorption by UV spectrophotometry", "type": "nucleic-acid assay", "conditions": "Bos taurus", "method_in_brief": "(§3)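 The UV spectrum of calf thymus DNA (160 µM in PBS, pH 7.4) was recorded from 200 to 350 nm. DNA was then titrated with compound in PBS pH 7.4 at 0, 2.0, 4.0, 6.0, 8.0 and 10.0 µM, and the decrease in absorbance was expressed as % hypochromicity.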"}, "[15]": {"test": "Toxicity in ip dosed mouse allografted with mouse S180 cells assessed as induction of death", "type": "organism-based, CCRF S-180", "conditions": "in vivo", "method_in_brief": "as §2"}, "Calf thymus DNA [16]": {"system": "Calf thymus DNA", "test": "Induction of DNA intercalation of calf thymus DNA assessed as compound intercalation in to base stacking at 100 uM incubated for 24 hrs by CD spectroscopy", "type": "nucleic-acid assay", "conditions": "Bos taurus", "method_in_brief": "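Calf thymus DNA (160 µM) in PBS pH 7.4 was incubated alone or with compound (100 µM) at 37 °C for 24 h, then CD spectra were recorded.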"}, "Calf thymus DNA [17]": {"system": "Calf thymus DNA", "test": "Induction of DNA intercalation of calf thymus DNA assessed reduction in compound fluorescence intensity at 14 uM by fluorescence spectrophotometry", "type": "nucleic-acid assay", "set-up": "scale not given: the % may be the effect or the level left", "conditions": "Bos taurus", "method_in_brief": "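Fluorescence of compound (14 µM in PBS, pH 7.4) was recorded alone and with calf thymus DNA at final concentrations of 0, 1.5, 3.0, 4.5, 6.0 and 7.5 µM. Excitation was 401 nm and emission 447 nm, with the decrease in fluorescence intensity recorded.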"}, "Mus musculus [18]": {"system": "Mus musculus", "test": "Toxicity in mouse S180 cells allografted mouse assessed as induction of death up to 500 mg/kg, ip", "type": "organism-based, CCRF S-180", "set-up": "dose 500 mg/kg, route intraperitoneal", "conditions": "in vivo"}, "Calf thymus DNA [19]": {"system": "Calf thymus DNA", "test": "Induction of DNA intercalation of calf thymus DNA assessed hypochromic effect at 2 to 10 uM by UV spectrophotometry", "type": "nucleic-acid assay", "conditions": "Bos taurus", "method_in_brief": "as §3"}}, "note": "Active and inactive are the calls of the source. The calls are words filed in the database; no cut-off is given here.", "data": [{"molecule": "CC(C)C[C@H](NC(=O)[C@H](Cc1c[nH]c2ccccc12)NC(=O)[C@H](Cc1c[nH]c2ccccc12)NC(=O)c1cc2ccc(O)cc2oc1=O)C(=O)OCc1ccccc1", "values": [{"measurement": "Activity_index", "setting": "Mus musculus [1]", "value": 5.41}, {"measurement": "IC50", "setting": "A549", "value": 22, "unit": "µM"}, {"measurement": "Activity", "setting": "Mus musculus [2]", "value": "Non-toxic"}, {"measurement": "Activity", "setting": "Mus musculus [3]", "value": "Non-toxic"}, {"measurement": "IC50", "setting": "HepG2", "value": 22.9, "unit": "µM"}, {"measurement": "Activity", "setting": "Mus musculus [4]", "value": "Non-toxic"}, {"measurement": "IC50", "setting": "[5]", "value": 21.9, "unit": "µM"}, {"measurement": "IC50", "setting": "[6]", "value": 94.9, "unit": "µM"}, {"measurement": "Activity", "setting": "Mus musculus [7]", "value": "Non-toxic"}, {"measurement": "Activity", "setting": "Mus musculus [8]", "value": 0.11, "unit": "g"}, {"measurement": "IC50", "setting": "K562", "value": 14.7, "unit": "µM"}, {"measurement": "Activity", "setting": "Mus musculus [9]", "value": "Non-toxic"}, {"measurement": "inhibition in vivo at 1 µmol/kg", "setting": "CCRF S-180", "value": 55.1, "unit": "%"}, {"measurement": "Activity", "setting": "Mus musculus [10]", "value": 0.28, "unit": "g"}, {"measurement": "Activity", "setting": "Mus musculus [11]", "value": "Non-toxic"}, {"measurement": "Activity", "setting": "Mus musculus [12]", "value": 0.18, "unit": "g"}, {"measurement": "Activity", "setting": "Mus musculus [13]", "value": 1.6, "unit": "g"}]}, {"molecule": "O=C(CNC(=O)[C@H](Cc1c[nH]c2ccccc12)NC(=O)[C@H](Cc1c[nH]c2ccccc12)NC(=O)c1cc2ccc(O)cc2oc1=O)OCc1ccccc1", "values": [{"measurement": "Activity", "setting": "Calf thymus DNA [14]", "value": "Dose-dependent effect"}, {"measurement": "Activity_index", "setting": "Mus musculus [1]", "value": 7.92}, {"measurement": "IC50", "setting": "A549", "value": "> 200", "unit": "µM"}, {"measurement": "Activity", "setting": "Mus musculus [2]", "value": "Non-toxic"}, {"measurement": "LD50", "setting": "[15]", "value": "> 500", "unit": "mg/kg"}, {"measurement": "Activity", "setting": "Mus musculus [3]", "value": "Non-toxic"}, {"measurement": "Activity", "setting": "Calf thymus DNA [16]", "value": "Active"}, {"measurement": "Activity", "setting": "Calf thymus DNA [17]", "value": 15.9, "unit": "%"}, {"measurement": "IC50", "setting": "HepG2", "value": 16.4, "unit": "µM"}, {"measurement": "Activity", "setting": "Mus musculus [4]", "value": "Non-toxic"}, {"measurement": "IC50", "setting": "[5]", "value": 10.1, "unit": "µM"}, {"measurement": "IC50", "setting": "[6]", "value": 100, "unit": "µM"}, {"measurement": "Activity", "setting": "Mus musculus [18]", "value": "Non-toxic"}, {"measurement": "Activity", "setting": "Mus musculus [7]", "value": "Non-toxic"}, {"measurement": "Activity", "setting": "Calf thymus DNA [19]", "value": 7.4, "unit": "%"}, {"measurement": "Activity", "setting": "Mus musculus [8]", "value": 0.11, "unit": "g"}, {"measurement": "IC50", "setting": "K562", "value": 23.9, "unit": "µM"}, {"measurement": "Activity", "setting": "Mus musculus [9]", "value": "Non-toxic"}, {"measurement": "inhibition in vivo at 1 µmol/kg", "setting": "CCRF S-180", "value": 59.5, "unit": "%"}, {"measurement": "Activity", "setting": "Mus musculus [10]", "value": 0.29, "unit": "g"}, {"measurement": "Activity", "setting": "Mus musculus [11]", "value": "Non-toxic"}, {"measurement": "Activity", "setting": "Mus musculus [12]", "value": 0.2, "unit": "g"}, {"measurement": "Activity", "setting": "Mus musculus [13]", "value": 1.86, "unit": "g"}]}, {"molecule": "O=C(O)c1cc2ccc(O)cc2oc1=O", "values": [{"measurement": "Activity_index", "setting": "Mus musculus [1]", "value": 8.44}, {"measurement": "IC50", "setting": "A549", "value": "> 200", "unit": "µM"}, {"measurement": "Activity", "setting": "Mus musculus [2]", "value": "Non-toxic"}, {"measurement": "Activity", "setting": "Mus musculus [3]", "value": "Non-toxic"}, {"measurement": "IC50", "setting": "HepG2", "value": "> 200", "unit": "µM"}, {"measurement": "Activity", "setting": "Mus musculus [4]", "value": "Non-toxic"}, {"measurement": "IC50", "setting": "[5]", "value": "> 200", "unit": "µM"}, {"measurement": "IC50", "setting": "[6]", "value": "> 200", "unit": "µM"}, {"measurement": "Activity", "setting": "Mus musculus [7]", "value": "Non-toxic"}, {"measurement": "Activity", "setting": "Mus musculus [8]", "value": 0.12, "unit": "g"}, {"measurement": "IC50", "setting": "K562", "value": "> 200", "unit": "µM"}, {"measurement": "Activity", "setting": "Mus musculus [9]", "value": "Non-toxic"}, {"measurement": "inhibition in vivo at 1 µmol/kg", "setting": "CCRF S-180", "value": 34.2, "unit": "%"}, {"measurement": "Activity", "setting": "Mus musculus [10]", "value": 0.29, "unit": "g"}, {"measurement": "Activity", "setting": "Mus musculus [11]", "value": "Non-toxic"}, {"measurement": "Activity", "setting": "Mus musculus [12]", "value": 0.2, "unit": "g"}, {"measurement": "Activity", "setting": "Mus musculus [13]", "value": 1.81, "unit": "g"}]}]}
